From PubChem BioAssay
TCR CD3 inh = human TCR-CD3 binding inhibition | TAMRA-labeled TCR probe fluorescence, biochemical | inhibition, % at 9.4 µM | 0.37% of 360,000 active;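 note: recombinant mutant TCR 2C K166C tagged with TAMRA read by polarization; 0% = receptor in buffer alone and 100% = receptor with positive control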
SIAE inh = blocks human sialic acid acetylesterase. Q9HAT2. SIAE FP-Rh probe binding, fluorescence polarization. inhibition, % at 9.66 µM. 0.69% of 370,000 active;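 active = inhibition above a cutoff: mean of compounds within the control limits plus 3 SD of those, cut at about 17% in these data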;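 note: 0% = plate median of compound wells and 100% = probe without SIAE protein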
ABHD4 inh = ABHD4 (mouse) inhibition, primary FP screen; Q8VD66; inhibition, % at 8.92 µM; 0.54% of 370,000 active; purified mABHD4, FP-Rh probe fluorescence polarization; AID 720543;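 active = inhibition exceeding the mean over every tested compound plus 3 SD, cut at about 30% in these data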;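 note: 0% = plate median of compound wells and 100% = S159A mutant with DMSO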
Target sequence (Q8VD66 whole entry, looked up): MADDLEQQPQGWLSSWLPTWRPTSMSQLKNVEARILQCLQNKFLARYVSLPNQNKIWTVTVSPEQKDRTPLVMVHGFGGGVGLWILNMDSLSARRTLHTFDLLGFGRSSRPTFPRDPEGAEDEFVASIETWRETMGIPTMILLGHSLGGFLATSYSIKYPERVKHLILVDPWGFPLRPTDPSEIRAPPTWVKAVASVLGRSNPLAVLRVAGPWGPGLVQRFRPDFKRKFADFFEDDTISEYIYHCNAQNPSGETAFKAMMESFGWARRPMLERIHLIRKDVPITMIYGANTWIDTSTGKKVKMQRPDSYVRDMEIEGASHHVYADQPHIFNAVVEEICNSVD
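system = mouse ABHD4 enzyme, wild type | medium = HEPES pH 7.0, NaCl, Pluronic buffer | also added = FP-Rh probe | incubation = Enzyme–compound pre-incubation 45 min, then probe 60 min, both 25 °C | technique = fluorescence polarization, excitation 525 nm, emission 598 nm, BODIPY TMR filters | controls = S159A mutant high control, sample median low control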
PRMT1 inh = inhibitors of human PRMT1. Q99873. recombinant PRMT1, activity-based probe fluorescence polarization. inhibition, % at 2.79 µM. 1.3% of 370,000 active. AID 652257;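 active = inhibition above about 21% made by adding two undisclosed values, limit read from the data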
Target sequence (Q99873 whole entry, looked up): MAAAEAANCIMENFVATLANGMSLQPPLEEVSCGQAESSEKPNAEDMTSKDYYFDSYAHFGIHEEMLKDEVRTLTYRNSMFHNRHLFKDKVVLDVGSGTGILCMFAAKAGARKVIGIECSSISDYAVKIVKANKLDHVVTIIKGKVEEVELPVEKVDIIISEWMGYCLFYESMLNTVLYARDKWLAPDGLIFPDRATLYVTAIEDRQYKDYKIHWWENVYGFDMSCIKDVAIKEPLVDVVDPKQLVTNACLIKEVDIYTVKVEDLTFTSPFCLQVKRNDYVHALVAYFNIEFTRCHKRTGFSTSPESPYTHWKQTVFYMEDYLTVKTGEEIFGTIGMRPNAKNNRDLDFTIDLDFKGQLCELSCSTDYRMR
HTRA1 inhibitor = inhibitors of human serine peptidase HTRA1; inhibition, % at 5.96 µM; AID 504803; Q92743; 0.5% of 340,000 active; recombinant HTRA1, FP-rhodamine activity-based probe, fluorescence polarization; in the data active = inhibition above about 36%;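 note: 0% = enzyme with DMSO and 100% = wells lacking enzyme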
HTRA1 inh conf = confirmation of human HTRA1 inhibitors. inhibition, % at 5.96 µM. recombinant HTRA1, FP-rhodamine activity-based probe, fluorescence polarization. AID 540248. shares compounds with HTRA1 inhibitor. 66% of 1,600 active;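 active = mean inhibition over three repeats above a set limit taken from the earlier primary screen, cut at about 37% in these data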;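 note: 0% = HTRA1 with DMSO and 100% = wells lacking HTRA1; inhibitors block probe binding so polarization drops and inhibition rises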
BSA TAMRA ctr = counter-screen for TCR-CD3 interaction inhibitors: BSA probe. TAMRA-labeled BSA probe fluorescence counterscreen. shares compounds with TCR CD3 inh. inhibition, % at 9.4 µM. AID 652035. 10% of 1,200 active; in the data active = inhibition above about 23%;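 note: 0% = buffer low control and 100% = reference high control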
TCR-CD3 conf = TCR-CD3 interaction inhibition, confirmation. shares compounds with TCR CD3 inh. TAMRA-labeled TCR probe fluorescence binding assay. AID 652036. 48% of 1,200 active. inhibition, % at 9.4 µM
PRMT1 inh conf = confirmation of human PRMT1 inhibitors; shares compounds with PRMT1 inh; 42% of 3,300 active; AID 687036; recombinant His-PRMT1, activity-based probe fluorescence polarization; inhibition, % at 2.79 µM;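 active = mean inhibition across replicates above the hit cutoff derived for the earlier primary screen, cut at about 22% in these data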
ABHD4 confirm = confirmation of mouse ABHD4 inhibitors | shares compounds with ABHD4 inh | inhibition, % at 8.92 µM | purified mABHD4, FP-Rh probe fluorescence polarization | 55% of 1,800 active;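 active = mean inhibition across replicates above the hit cutoff set in the primary screen, cut at about 30% in these data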;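 note: 0% = wild-type ABHD4 with DMSO and 100% = catalytically dead S159A mutant with DMSO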
SIAE confirm = confirmation of human SIAE inhibitors; shares compounds with SIAE inh; SIAE FP-Rh activity-based probe, fluorescence polarization; inhibition, % at 9.66 µM; 13% of 2,300 active; AID 1117263;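 active = mean inhibition of the replicates above the hit cutoff set in the primary screen, cut at about 17% in these data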;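 note: 0% = SIAE with DMSO and probe and 100% = probe without SIAE; inhibitors lower polarization as more probe stays unbound to SIAE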
The depositor's hits bear a star; x = no result given. Compounds with a hit are over-represented: about 2.6% of the library has one in this group of screens. Cut-off read from the data, not from the text of the source, unless noted: active = inhibition above about 19%; inactive = the rest.

SMILES	TCR CD3 inh	SIAE inh	ABHD4 inh	PRMT1 inh	HTRA1 inhibitor	BSA TAMRA ctr	TCR-CD3 conf	PRMT1 inh conf	others
CCOC(=O)c1cc(CC)sc1/N=C/C1C(=O)NC(=S)NC1=O	-4	-7	-10	41*	-34	x	x	12
COc1ccc2c3c([nH]c2c1)[C@H](C=C(C)C)N1C(=O)[C@@H]2CCCN2C(=O)[C@@H]1C3	x	2	5	-1	x	x	x	x
CC[n+]1c(/C=C/N(C)c2ccccc2)sc2ccc(Cl)cc21	-18	-96	-110	29*	-90	x	x	5
CN(C)[C@@H]1C(=O)C(C(N)=O)=C(O)[C@@]2(O)C(=O)C3=C(O)c4c(O)cccc4[C@@](C)(O)C3C[C@@H]12 (some centres not stated)	23*	14	64*	19	22	-5	-2	x	ABHD4 confirm=9
Cc1ccc(N2Cc3ccccc3-n3nncc3C2)cc1	8	4	9	-2	x	x	x	x
S=P(c1ccccc1)(c1ccccc1)c1cnc2ccccn12	x	-5	-8	-1	x	x	x	x
CC(C)C(NC(=O)OCc1ccccc1)P(=O)(Oc1ccccc1)Oc1ccccc1 (configuration not stated)	x	6	1	3	x	x	x	x
O=C1NCN(c2ccccc2)C12CCN(C(CCc1ccccc1)c1nnnn1C1CCCCC1)CC2 (configuration not stated)	7	-4	-2	3	x	x	x	x
Cn1c(O)c(C(c2ccccn2)c2c(O)n(C)c(=S)n(C)c2=O)c(=O)n(C)c1=S	0	-9	3	27*	-1	x	x	11
COC(=O)C1=C(c2ccc(F)cc2OCc2ccccc2)C[C@@H]2CC[C@H]1N2C(=O)NCc1cccc(C(F)(F)F)c1	1	-2	-22	0	-61	x	x	x
Cc1ccc(/C=C2\C(=O)NC(=S)N(c3ccccc3F)C2=O)s1	45*	-97	-212	3	-24	-31	-16	x
CCOC(=O)c1cc(CC)sc1/N=C/c1c(O)[nH]c(=S)[nH]c1=O	-24	-34	-15	81*	-6	x	x	8
CC/C(=N\NC(=O)c1ccccc1Cl)c1c(O)n(C2CCCCC2)c(=O)[nH]c1=O	21*	0	-3	19	7	-5	18	x
COc1ccc(C=C2C(=O)N(C)C(=O)N(C)C2=O)cc1CSc1ccccn1	-3	1	0	17	-11	x	x	x
Oc1ccc(C2=CCNCC2)cc1O	8	-2	12	25*	11	x	x	28*
COC(=O)C1C(OC(=O)c2ccccc2)CC2CCC1[N+]2(C)C (configuration not stated)	-2	2	-1	0	x	x	x	x
Cn1c(O)c(C(c2ccncc2)c2c(O)n(C)c(=S)n(C)c2=O)c(=O)n(C)c1=S	-12	-7	-17	38*	-1	x	x	1
CC[n+]1c(/C=C/C=C/c2ccc(N(C)C)cc2)sc2ccccc21	-53	-81	-98	-6	-43	x	x	x
CN1C2(C)c3ccccc3C1(c1ccccc1)c1ccccc12	6	-5	4	-2	x	x	x	x
COc1ccc(/C=C2/C(=O)NC(=O)N(C3CCCCC3)C2=O)cc1CSc1ccccn1	-1	12	16	26*	x	x	x	6
CCC(=NC1CC1)c1c(O)n(C2CCCCC2)c(=O)[nH]c1=O	5	0	1	0	4	x	x	x
COC1C(C)OC(OC2CC(C)(O)Cc3cc4c(c(O)c32)C(=O)c2c(O)cc3c(c2C4=O)OC2OC3(C)C(O)C(N(C)C)C2O)C(OC)C1(C)OC (configuration not stated)	80*	-9	-6	124*	5	51*	40*	98*
O=C1NC(=O)N(c2cccc(Cl)c2)C(=O)/C1=C\c1ccc(Sc2nc3ccccc3[nH]2)o1	-99	-370	-281	33*	-97	x	x	42*
CCOC(=O)c1c(/N=C/c2c(O)n(-c3cccc(C)c3)c(=O)[nH]c2=O)sc2c1CCCC2	-7	-3	-2	8	4	x	x	x
COc1ccc(-c2ccc3c(c2)CN(C(=S)NCCc2ccccc2)Cc2cnnn2-3)cc1	26*	-43	-60	0	x	8	17	x
SMILES	TCR CD3 inh	SIAE inh	ABHD4 inh	PRMT1 inh	HTRA1 inhibitor	BSA TAMRA ctr	TCR-CD3 conf	PRMT1 inh conf	others
O=C(N/N=C/c1c(O)n(CCc2ccccc2)c(=O)[nH]c1=O)c1ccncc1	8	0	20	3	7	x	x	x
CCOC(=O)C1CCCN(c2ccc([N+](=O)[O-])c3nonc23)C1 (configuration not stated)	140*	21*	67*	122*	47*	168*	134*	135*	HTRA1 inh conf=56*;ABHD4 confirm=56*;SIAE confirm=47*
O=C(N/N=C/c1c(O)n(-c2cccc3ccccc23)c(=O)[nH]c1=O)c1ccncc1	22*	-1	0	4	6	-6	10	x
CCOC(=O)CC(SP1(=S)OCC2(CCCCC2)CO1)C(=O)OCC (configuration not stated)	0	-3	-4	25*	-12	x	x	18
O=C(O)c1cc2ccccc2n1C1CCN(Cc2ccccc2)CC1	x	4	3	-1	x	x	x	x
COc1ccc(C(=O)OCC2CN2c2cccc([N+](=O)[O-])c2)cc1 (configuration not stated)	0	-6	2	3	x	x	x	x
O=C(N/N=C/c1c(O)n(CCc2ccccc2)c(=O)[nH]c1=O)c1ccccc1O	23*	7	39*	4	35	-4	28*	x
CC/C(=N\NC(=O)c1ccccc1)c1c(O)n(C2CCCCC2)c(=O)[nH]c1=O	20*	18*	0	13	1	-4	14	x	SIAE confirm=4
CCOC(=O)CNC(=O)N1Cc2cc(Br)ccc2-n2nncc2C1	36*	2	2	-1	x	-2	4	x
Cc1ccccc1NC(=O)N1Cc2ccccc2-n2nncc2C1	6	2	-1	-2	6	x	x	x
O=C1NC(=O)N(c2ccccc2)C(=O)/C1=C/c1ccoc1	24*	-7	10	4	-2	-1	4	x
C1=C(c2ccccc2)CCNC1	-1	-4	-4	-4	12	x	x	x
COc1cc(/C=C2/C(=O)NC(=O)N(c3ccccc3)C2=O)ccc1O	3	9	7	-2	0	x	x	x
